TAAR1 antag: human TAAR1 antagonists, primary screen, Fluo-8 calcium fluorescence, CHO RD-HGA16 cells. Trace amine-associated receptor 1 (Homo sapiens), Q96RJ0. antagonist. inhibition, % at 3 µM. actives 1.5% (n = 360,000);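 active = inhibition above a per-plate cutoff, the mean inhibition of test compounds on that plate plus 3 SD, cut at about 49% in these data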
Target sequence (Q96RJ0 whole entry, looked up): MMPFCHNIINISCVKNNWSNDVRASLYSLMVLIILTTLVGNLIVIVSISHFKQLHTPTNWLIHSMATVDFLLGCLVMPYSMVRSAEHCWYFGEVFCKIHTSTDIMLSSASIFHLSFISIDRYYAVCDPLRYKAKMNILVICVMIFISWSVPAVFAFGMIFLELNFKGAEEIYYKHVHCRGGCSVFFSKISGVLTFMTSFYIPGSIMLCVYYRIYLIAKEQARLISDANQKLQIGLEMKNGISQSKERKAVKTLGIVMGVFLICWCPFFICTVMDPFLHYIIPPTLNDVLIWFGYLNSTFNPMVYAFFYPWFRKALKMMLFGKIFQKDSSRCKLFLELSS
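Material: CHO RD-HGA16 cells bearing hTAAR1; compound dosing: one-point dosing, 3 µM nominal final; schedule: dye loading 75 min at 37 °C, then 30 min room temperature; measured by: calcium fluorescence with Fluo-8; control set: vehicle and agonist controls; replication: n of 1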
OX1R antag-1: OX1R (HCRTR1) antagonists, primary screen, fluorescence, CHO/OX1R cells, Fluo-8 calcium, orexin A; Fluo-8 calcium fluorescence; actives 0.43% (n = 330,000); inhibition, % at 5 µM; AID 434989, 2010; Orexin/Hypocretin receptor type 1 (Homo sapiens), O43613;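 active = inhibition above its plate's threshold, mean inhibition of all tested compounds on the plate plus 3 SD, cut at about 37% in these data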
CHO parental Ca: ATP-evoked calcium signal inhibitors, parental CHO, primary screen, counter-screen for OX1R antagonist project, cell-based, fluorescence, Fluo-8 calcium dye; parental CHO-K1, ATP-induced calcium, Fluo-8 fluorescence; inhibition, % at 5.6 µM; actives 0.63% (n = 330,000);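 active = inhibition above that plate's mean sample inhibition plus 3 SD, cut at about 26% in these data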
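test system = CHO parental line | reagent = ATP stimulus | measured by = intracellular calcium via Fluo-8 no-wash fluorescent dye | control set = ATP and no-ATP DMSO wells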
TAAR1 agonist: human TAAR1 agonists, primary screen, Fluo-8 calcium fluorescence, CHO RD-HGA16 cells | Trace amine-associated receptor 1 (Homo sapiens), Q96RJ0 | AID 624467, 2012 | vehicle wells 0%, saturating PEA agonist 100% | actives 0.99% (n = 360,000) | activation, % at 3 µM;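 active = activation above the mean activation of all test compounds in the run plus 3 SD, cut at about 38% in these data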
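Signal – calcium-sensitive Fluo-8 signal, excitation 470-495, emission 515-575 nm · System – RD-HGA16 (CHO) cells co-expressing Gα16 and hTAAR1 · Incubation – 17-24 h seeding, 75 min 37 °C dye, 30 min RT · Compound dosing – 3 µM single concentration · Repeats – no replicates (n 1)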
OX1R antag-2: antagonists of human orexin 1 receptor (OX1R); Orexin/Hypocretin receptor type 1 (Homo sapiens), O43613; OX1R-expressing cells, FRET antagonist read-out; inhibition, % at 6.6 µM; actives 1.8% (n = 330,000); in the data active = inhibition mostly above about 38%, no sharp cut-off; inactive = mostly below about 40%
GPR7 antag: GPR7 receptor antagonists, primary screen, cell-based, fluorescence, single concentration | actives 1.1% (n = 290,000) | inhibition, % at 4.4 µM | GPR7-expressing cells, fluorescence antagonist assay; in the data active = inhibition above about 16%, passing the limit was not always enough;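 also: cells stimulated with the agonist NPW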
Target sequence (P48145 whole entry, looked up): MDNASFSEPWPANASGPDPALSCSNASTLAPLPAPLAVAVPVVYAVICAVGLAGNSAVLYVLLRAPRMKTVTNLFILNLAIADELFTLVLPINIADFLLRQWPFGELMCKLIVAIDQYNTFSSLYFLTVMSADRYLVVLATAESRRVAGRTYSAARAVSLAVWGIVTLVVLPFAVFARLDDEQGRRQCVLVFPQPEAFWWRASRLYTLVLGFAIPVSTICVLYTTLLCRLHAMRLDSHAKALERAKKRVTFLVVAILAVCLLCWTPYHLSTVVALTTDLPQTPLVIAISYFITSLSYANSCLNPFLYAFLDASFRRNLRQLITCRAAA
Each line names hits and unclear results; the compound was inactive in the other large screens. Compounds with a hit are over-represented: about 4.6% of the library has one in this group of screens.

O=C(NCC1CCCCC1)c1ccc([N+](=O)[O-])cc1	none
COc1ccc(S(=O)(=O)N2CCC[C@H]2C(=O)NC2=NCCS2)cc1	none
O=C(O)[C@H](Cc1ccccc1)N1Cc2ccccc2C1=O	none
COC(=O)C1=C(C)N(Cc2ccccc2C(F)(F)F)C(=NCc2ccc3c(c2)OCO3)NC1c1ccc(C(F)(F)F)cc1 (stereo not given)	none (no result: OX1R antag-1, CHO parental Ca, OX1R antag-2, GPR7 antag)
CC[n+]1c(/C=C/c2ccc(OC(C)=O)c(OC)c2)ccc2ccccc21	none (no result: OX1R antag-1, CHO parental Ca, OX1R antag-2)
COc1ccc(C(=O)/C=C/c2cn(CC(O)CN3CCOCC3)c3ccccc23)cc1 (stereo not given)	none (no result: TAAR1 antag, TAAR1 agonist)
O=[N+]([O-])c1cccc(-c2nc(-c3ccccc3)no2)c1	none
CCOC(=O)[C@]12CCCC=C1N(Cc1ccco1)C(=O)[C@H](CC(=O)NCCCCc1ccccc1)C2	none (no result: OX1R antag-1, CHO parental Ca, OX1R antag-2, GPR7 antag)
CCOC(=O)c1c(C)[nH]c(C(=O)COC(=O)c2cccnc2Cl)c1C	none (no result: GPR7 antag)
CN(C)CCCNC(=S)NCC(c1ccc(Cl)cc1Cl)c1c[nH]c2ccccc12 (stereo not given)	OX1R antag-1 39.1, CHO parental Ca 43.2, GPR7 antag 75.3
NS(=O)(=O)c1ccc(N=Nc2ccc(O)c3ncccc23)cc1	none
COc1ccccc1C(c1nnnn1CCc1ccccc1)N1CCN(c2ccccc2)CC1 (stereo not given)	GPR7 antag 22.7
O=C(Nc1ccccc1)N1CCN(c2ccccc2)CC1	none (no result: OX1R antag-1, CHO parental Ca, OX1R antag-2, GPR7 antag)
CCc1nc(Nc2ccc(OC)c(OC)c2)c2nnn(Cc3ccccc3Cl)c2n1	CHO parental Ca 30
Cc1ccc(N/C(N)=N/c2nc(C)cc(N3CCCCC3)n2)c(C)c1	GPR7 antag 27
CCOc1cc(/C=N/Nc2ncnc(Cl)c2N)ccc1O	none
Cc1ccn2cc(-c3ccc4c(c3)NC(=O)CO4)nc2c1	GPR7 antag 16.9
C/C(=N\Nc1cc(C)nc(-c2ccccc2O)n1)c1ccccc1	none
CCN(CC)S(=O)(=O)c1cccc(-n2c(O)c(C=Nc3ccccc3C(=O)O)c3ccccc3c2=O)c1	none
COc1ccc(C(=O)OCC(=O)c2c[nH]c3ccccc23)cc1OC	OX1R antag-2 32.1 (no result: GPR7 antag)
NC(=O)c1c(NC(=O)c2ccccc2F)sc2c1CCCC2	OX1R antag-2 74
CCCCc1ccc(NC(=O)c2ccc(N(C)S(C)(=O)=O)cc2)cc1	CHO parental Ca 68.7
CCOCCCNC(=O)c1c(N)n(-c2ccc3c(c2)OCO3)c2nc3ccccc3nc12	none
O=C1CC(N2CCN(c3nc4ccccc4s3)CC2)C(=O)N1Cc1cccs1 (stereo not given)	GPR7 antag 20
CC(=O)N1/C(=C/c2ccc(N(C)C)cc2)C(=O)c2ccccc21	GPR7 antag 28 (no result: OX1R antag-1, CHO parental Ca, OX1R antag-2)
CC(=O)OCc1c(C(F)(F)F)nn(C)c1Sc1ccccc1	none
Cc1ccccc1Nc1nc(N)nc(COC(=O)c2cccc(S(=O)(=O)NCc3ccccc3)c2)n1	TAAR1 antag 55
CCCn1c(CNc2ccc(Br)cc2)nc2ccccc21	CHO parental Ca 34.0
COc1cc2c(cc1OC)CN(C(=S)Nc1ccc(OC(F)F)cc1)CC2	CHO parental Ca 45
c1ccc(CNc2ncnc3scc(-c4cccs4)c23)nc1	CHO parental Ca 43.7
Cc1cc(C(=O)NNC(=O)c2cccc([N+](=O)[O-])c2)n[nH]1	OX1R antag-2 28.1 (no result: GPR7 antag)
CC(C(=O)NCC1CCCCC1)N(C)CC(=O)Nc1ccc(N2CCOCC2)cc1 (stereo not given)	none
O=C1CN(S(=O)(=O)c2ccc(Cl)cc2)CC(=O)N1CCc1ccccc1	TAAR1 antag 56
O=C(NCCn1cc(SCc2ccccc2)c2ccccc21)c1ccccc1F	TAAR1 antag 64, CHO parental Ca 66
O=C(NNC(=O)c1cnccn1)c1cccc([N+](=O)[O-])c1	OX1R antag-2 43.6
CC(=O)Nc1ccc(S(=O)(=O)N(Cc2cccnc2)Cc2cc3ccccc3[nH]c2=O)cc1	TAAR1 antag 60.8
NC(=O)c1ncn([C@@H]2O[C@H](CNS(=O)(=O)c3cc4ccccc4s3)[C@@H](O)[C@H]2O)n1	none (no result: OX1R antag-1, CHO parental Ca, OX1R antag-2, GPR7 antag)
Cc1n[nH]c(C)c1CCCCOc1ccccc1[N+](=O)[O-]	CHO parental Ca 48, OX1R antag-2 59
Brc1ccc(OCc2ccccc2)c(CNCc2ccncc2)c1	TAAR1 antag 70.1
O=C(NCc1ccco1)c1cc(-c2ccccc2)nc2ccccc12	none
COc1ccccc1/C=C/C(=O)OCc1nc2ccccc2c(=O)[nH]1	OX1R antag-2 45.9
Fc1ccc2cc(C3=CCCCC3)ncc2c1	none (no result: OX1R antag-1, CHO parental Ca, OX1R antag-2, GPR7 antag)
CN(C)S(=O)(=O)c1ccc(-c2ccccc2)cc1	none
O=C(O)CCCC(=O)Nc1nc(-c2ccccc2)cs1	none
CN(C(=O)CSc1nnc(C2CC2)n1-c1ccccc1)C1CCS(=O)(=O)C1 (stereo not given)	none (no result: GPR7 antag)
O=C(c1ccccc1-c1nc(-c2ccc(Cl)cc2)no1)N1CCCC1	none
Cc1c(/C=N/NC(=O)c2ccc(O)cc2)c2ccccn2c1C(=O)c1ccc(F)cc1	GPR7 antag 19.9
O=C(/C=C/c1cccc(F)c1)OCC(=O)N1CCc2ccccc21	TAAR1 antag 49 (no result: GPR7 antag)
CCCCCCNC(=O)C(C#N)c1nc2ccccc2nc1N1CCCC1 (stereo not given)	TAAR1 antag 51.0
O=C(O)c1cc(O)c2c(c1)[C@H]([C@H]1c3cc(C(=O)O)cc(O)c3C(=O)c3c(O[C@@H]4O[C@H](CO)[C@@H](O)[C@H](O)[C@H]4O)cccc31)c1cccc(OC3O[C@H](CO)[C@@H](O)[C@H](O)[C@H]3O)c1C2=O (stereo not given in full)	none (no result: GPR7 antag)
Cn1cnc(S(=O)(=O)N2CCCCC2c2cc(C(=O)Nc3cccc(C#N)c3)no2)c1 (stereo not given)	none (no result: OX1R antag-1, CHO parental Ca, OX1R antag-2, GPR7 antag)
O=C(Nc1ccc(-c2csc(Nc3ccc(Cl)cc3)n2)cc1)c1ccccc1	TAAR1 antag 51 (no result: GPR7 antag)
Cc1cc(N)n(Cc2ccc(Cl)cc2)n1	OX1R antag-2 39.2
CCCCn1c(NC(=O)c2ccccc2Cl)c(C#N)c2nc3ccccc3nc21	OX1R antag-2 59
C/C(=C/C(=O)Nc1cccc(F)c1)N1CCCC1	none

Screening results deposited in PubChem by The Scripps Research Institute Molecular Screening Center.
